For 10 compounds, IC50 results are on record in ChEMBL document CHEMBL3875168, “Synthesis and apoptosis inducing studies of triazole linked 3-benzylidene isatin derivatives” (Eur J Med Chem, 2016).

A short description of the first test: Cytotoxicity against human DU145 cells assessed as cell growth inhibition after 48 hrs by MTT assay. Format: functional, cell-based. Particulars: DU-145, 48 h. Summed up: (§1)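 Cell lines (NCCS) grown in DMEM or RPMI with 10% FBS and antibiotic-antimycotic at 37 °C, 5% CO2, 90% humidity. Cells seeded at 3-5×10^3 per well, treated 48 h with serial dilutions in medium beside vehicle control. Medium replaced with MTT (0.5 mg/mL) for 4 h, absorbance read at 570 nm. IC50 taken from concentration-response curves; sunitinib served as reference.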
In general terms: Formazan colour is commonly taken as a measure of viable cells.
In general, IC50 refers to the concentration that gives 50% inhibition. For the compound `COc1cc(Cn2cc(COc3cccc(/C=C4/C(=O)Nc5ccccc54)c3)nn2)cc(OC)c1`, the IC50 is 25.6 µM.
Same read-out and setting: the figure for `O=C1Nc2ccc(C(=O)c3ccccc3)cc2/C1=C\c1cccc(OCc2cn(Cc3ccccc3)nn2)c1` is more than 50 µM; for `Cc1ccc(C(C#Cc2ccccc2)c2ccc3c(c2)/C(=C/c2cccc(OCc4cn(Cc5ccccc5)nn4)c2)C(=O)N3)cc1` (stereo not given) it is more than 50 µM; for `O=C1Nc2ccc(C(c3ccccc3)c3ccccc3)cc2/C1=C\c1cccc(OCc2cn(Cc3ccccc3)nn2)c1` it is more than 50 µM.
The same measure, in the same setting: the value for `O=C1Nc2cc(Br)ccc2/C1=C\c1cccc(OCc2cn(Cc3ccccc3)nn2)c1` was 5.7 µM; that for `O=C1Nc2ccccc2/C1=C\c1cccc(OCc2cn(Cc3ccccc3)nn2)c1` was 31.7 µM.

The nature of another test: Cytotoxicity against human PC3 cells assessed as cell growth inhibition after 48 hrs by MTT assay. Format: functional, cell-based. Particulars: PC-3, 48 h. The procedure, abridged:
as §1
As for `O=C1Nc2ccc([N+](=O)[O-])cc2/C1=C\c1cccc(OCc2cn(Cc3ccccc3)nn2)c1`, the half-inhibitory concentration (IC50) was more than 50 µM.
Same read-out and setting: the value for `O=C1Nc2ccccc2/C1=C/c1cccc(OCc2cn(Cc3ccccc3)nn2)c1` was 34.5 µM; that for `COc1cc(Cn2cc(COc3cccc(/C=C4/C(=O)Nc5ccccc54)c3)nn2)cc(OC)c1` was 37.1 µM.
The same measure, in the same setting: the figure for `O=C1Nc2ccc(F)cc2/C1=C\c1cccc(OCc2cn(Cc3ccccc3)nn2)c1` is more than 50 µM; for `O=C1Nc2ccc(C(=O)c3ccccc3)cc2/C1=C\c1cccc(OCc2cn(Cc3ccccc3)nn2)c1` it is more than 50 µM; for `Cc1ccc(C(C#Cc2ccccc2)c2ccc3c(c2)/C(=C/c2cccc(OCc4cn(Cc5ccccc5)nn4)c2)C(=O)N3)cc1` (stereo not given) it is more than 50 µM.
Still for that read-out and setting: the figure for `COc1cc(Cn2cc(COc3cccc(/C=C4\C(=O)Nc5ccccc54)c3)nn2)cc(OC)c1` is 31.7 µM; for `O=C1Nc2ccc(C(c3ccccc3)c3ccccc3)cc2/C1=C\c1cccc(OCc2cn(Cc3ccccc3)nn2)c1` it is more than 50 µM.
Regarding `O=C1Nc2cc(Br)ccc2/C1=C\c1cccc(OCc2cn(Cc3ccccc3)nn2)c1`, the half-inhibitory concentration (IC50) is more than 50 µM.
On the same count and under the same terms, the value for `O=C1Nc2ccccc2/C1=C\c1cccc(OCc2cn(Cc3ccccc3)nn2)c1` was 29.5 µM.

The next test can be described thus: Cytotoxicity against human MDA-MB-231 cells assessed as cell growth inhibition after 48 hrs by MTT assay. Format: functional, cell-based. The settings on record: MDA-MB-231, 48 h. Summed up: as §1
As for `O=C1Nc2ccc([N+](=O)[O-])cc2/C1=C\c1cccc(OCc2cn(Cc3ccccc3)nn2)c1`, the IC50 is more than 50 µM.
For `COc1cc(Cn2cc(COc3cccc(/C=C4/C(=O)Nc5ccccc54)c3)nn2)cc(OC)c1`, the IC50 was 11.7 µM.
Still for that read-out and setting: the figure for `O=C1Nc2ccc(F)cc2/C1=C\c1cccc(OCc2cn(Cc3ccccc3)nn2)c1` is more than 50 µM.
On to `O=C1Nc2ccc(C(=O)c3ccccc3)cc2/C1=C\c1cccc(OCc2cn(Cc3ccccc3)nn2)c1`, for which the IC50 is more than 50 µM.
Same read-out and setting: the figure for `Cc1ccc(C(C#Cc2ccccc2)c2ccc3c(c2)/C(=C/c2cccc(OCc4cn(Cc5ccccc5)nn4)c2)C(=O)N3)cc1` (stereo not given) is more than 50 µM; for `COc1cc(Cn2cc(COc3cccc(/C=C4\C(=O)Nc5ccccc54)c3)nn2)cc(OC)c1` it is more than 50 µM.
Still for that read-out and setting: the figure for `O=C1Nc2ccc(C(c3ccccc3)c3ccccc3)cc2/C1=C\c1cccc(OCc2cn(Cc3ccccc3)nn2)c1` is more than 50 µM.

The next test in a line: Cytotoxicity against human BT549 cells assessed as cell growth inhibition after 48 hrs by MTT assay. Format: functional, cell-based. Particulars: BT-549, 48 h. The procedure, abridged:
as §1
As to `O=C1Nc2ccc([N+](=O)[O-])cc2/C1=C\c1cccc(OCc2cn(Cc3ccccc3)nn2)c1`, the IC50 is more than 50 µM.
The same measure, in the same setting: the figure for `O=C1Nc2ccccc2/C1=C/c1cccc(OCc2cn(Cc3ccccc3)nn2)c1` is more than 50 µM; for `O=C1Nc2ccc(F)cc2/C1=C\c1cccc(OCc2cn(Cc3ccccc3)nn2)c1` it is more than 50 µM; for `O=C1Nc2ccc(C(=O)c3ccccc3)cc2/C1=C\c1cccc(OCc2cn(Cc3ccccc3)nn2)c1` it is more than 50 µM.
Still for that read-out and setting: the value for `Cc1ccc(C(C#Cc2ccccc2)c2ccc3c(c2)/C(=C/c2cccc(OCc4cn(Cc5ccccc5)nn4)c2)C(=O)N3)cc1` (stereo not given) was more than 50 µM; that for `COc1cc(Cn2cc(COc3cccc(/C=C4\C(=O)Nc5ccccc54)c3)nn2)cc(OC)c1` was more than 50 µM; that for `O=C1Nc2ccc(C(c3ccccc3)c3ccccc3)cc2/C1=C\c1cccc(OCc2cn(Cc3ccccc3)nn2)c1` was more than 50 µM.
Regarding `O=C1Nc2cc(Br)ccc2/C1=C\c1cccc(OCc2cn(Cc3ccccc3)nn2)c1`, the IC50 was more than 50 µM.
Same read-out and setting: the figure for `O=C1Nc2ccccc2/C1=C\c1cccc(OCc2cn(Cc3ccccc3)nn2)c1` is more than 50 µM.

A short description of the next test: Cytotoxicity against human A549 cells assessed as cell growth inhibition after 48 hrs by MTT assay. Format: functional, cell-based. The settings on record: A549, 48 h. Summed up:
as §1
As for `O=C1Nc2ccc([N+](=O)[O-])cc2/C1=C\c1cccc(OCc2cn(Cc3ccccc3)nn2)c1`, the IC50 was more than 50 µM.
Take `O=C1Nc2ccccc2/C1=C/c1cccc(OCc2cn(Cc3ccccc3)nn2)c1`: the concentration for half-maximal inhibition (IC50) is 31.5 µM.
For the compound `COc1cc(Cn2cc(COc3cccc(/C=C4/C(=O)Nc5ccccc54)c3)nn2)cc(OC)c1`, the IC50 stood at 26.7 µM.
Still for that read-out and setting: the figure for `O=C1Nc2ccc(F)cc2/C1=C\c1cccc(OCc2cn(Cc3ccccc3)nn2)c1` is more than 50 µM; for `O=C1Nc2ccc(C(=O)c3ccccc3)cc2/C1=C\c1cccc(OCc2cn(Cc3ccccc3)nn2)c1` it is more than 50 µM.
Still for that read-out and setting: the figure for `Cc1ccc(C(C#Cc2ccccc2)c2ccc3c(c2)/C(=C/c2cccc(OCc4cn(Cc5ccccc5)nn4)c2)C(=O)N3)cc1` (stereo not given) is more than 50 µM; for `COc1cc(Cn2cc(COc3cccc(/C=C4\C(=O)Nc5ccccc54)c3)nn2)cc(OC)c1` it is 43.3 µM; for `O=C1Nc2ccc(C(c3ccccc3)c3ccccc3)cc2/C1=C\c1cccc(OCc2cn(Cc3ccccc3)nn2)c1` it is more than 50 µM.
Same read-out and setting: the figure for `O=C1Nc2cc(Br)ccc2/C1=C\c1cccc(OCc2cn(Cc3ccccc3)nn2)c1` is 9.6 µM; for `O=C1Nc2ccccc2/C1=C\c1cccc(OCc2cn(Cc3ccccc3)nn2)c1` it is more than 50 µM.

The nature of another test: Cytotoxicity against human HeLa cells assessed as cell growth inhibition after 48 hrs by MTT assay. Format: functional, cell-based.
Settings: not given
The procedure, abridged: as §1
Turning to `O=C1Nc2ccc([N+](=O)[O-])cc2/C1=C\c1cccc(OCc2cn(Cc3ccccc3)nn2)c1`, the IC50 was more than 50 µM.
Still for that read-out and setting: the figure for `COc1cc(Cn2cc(COc3cccc(/C=C4/C(=O)Nc5ccccc54)c3)nn2)cc(OC)c1` is 22 µM; for `O=C1Nc2ccc(F)cc2/C1=C\c1cccc(OCc2cn(Cc3ccccc3)nn2)c1` it is more than 50 µM; for `O=C1Nc2ccc(C(=O)c3ccccc3)cc2/C1=C\c1cccc(OCc2cn(Cc3ccccc3)nn2)c1` it is more than 50 µM.
On the same count and under the same terms, the figure for `Cc1ccc(C(C#Cc2ccccc2)c2ccc3c(c2)/C(=C/c2cccc(OCc4cn(Cc5ccccc5)nn4)c2)C(=O)N3)cc1` (stereo not given) is more than 50 µM; for `COc1cc(Cn2cc(COc3cccc(/C=C4\C(=O)Nc5ccccc54)c3)nn2)cc(OC)c1` it is 33.8 µM; for `O=C1Nc2ccc(C(c3ccccc3)c3ccccc3)cc2/C1=C\c1cccc(OCc2cn(Cc3ccccc3)nn2)c1` it is more than 50 µM.
Still for that read-out and setting: the figure for `O=C1Nc2ccccc2/C1=C\c1cccc(OCc2cn(Cc3ccccc3)nn2)c1` is 32.3 µM.
